Measurements from ChEMBL document CHEMBL4725389, “Novel Blocker of Onco SK3 Channels Derived from Scorpion Toxin Tamapin and Active against Migration of Cancer Cells” (ACS Med Chem Lett, 2020).
Positions of bridges follow the written chain, without caps; N, C: chain ends. Residues, ends and D or L forms follow the SMILES beside them.

Experiments:
[1] = target: T1, Small conductance calcium-activated potassium channel protein 3 (Homo sapiens, UniProt Q9UGI6); experiment: Inhibition of recombinant human SK3 expressed in HEK293T cells assessed as reduction in channel current with holding potential 0 mV and ramp voltage from -100 to 100 mV by whole cell patch clamp method; format: cell-based, HEK-293T
T1 sequence (Q9UGI6 whole entry): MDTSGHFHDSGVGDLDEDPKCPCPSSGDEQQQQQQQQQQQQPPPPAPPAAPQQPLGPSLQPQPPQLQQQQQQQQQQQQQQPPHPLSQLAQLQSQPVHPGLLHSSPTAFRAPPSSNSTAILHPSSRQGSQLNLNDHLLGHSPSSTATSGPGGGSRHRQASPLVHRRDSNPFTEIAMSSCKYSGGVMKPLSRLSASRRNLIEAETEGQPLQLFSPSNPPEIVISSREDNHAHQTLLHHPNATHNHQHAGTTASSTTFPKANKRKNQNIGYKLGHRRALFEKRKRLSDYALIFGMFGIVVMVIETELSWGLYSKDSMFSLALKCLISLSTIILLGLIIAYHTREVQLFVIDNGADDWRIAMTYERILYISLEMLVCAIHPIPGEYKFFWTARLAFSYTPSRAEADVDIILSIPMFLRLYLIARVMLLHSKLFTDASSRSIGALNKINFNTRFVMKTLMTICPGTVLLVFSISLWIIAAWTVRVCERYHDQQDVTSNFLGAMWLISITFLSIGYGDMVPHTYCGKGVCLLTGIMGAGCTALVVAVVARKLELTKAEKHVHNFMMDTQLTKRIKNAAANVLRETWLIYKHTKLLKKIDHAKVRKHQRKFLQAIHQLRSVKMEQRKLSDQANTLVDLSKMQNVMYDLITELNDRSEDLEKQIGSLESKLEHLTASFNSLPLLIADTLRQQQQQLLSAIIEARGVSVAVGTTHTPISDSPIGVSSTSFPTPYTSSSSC
Summary of the method: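 HEK293T stably expressing recombinant human SK3, whole-cell recording at pCa 6. Ramp −100 to 100 mV, 500 ms, from 0 mV holding; current at 0 mV taken as SKCa-only. Concentration–response curves fitted for EC50 (means ± SEM, n = 3–8).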

[2] = target: T1, Small conductance calcium-activated potassium channel protein 3; experiment: Inhibition of recombinant human SK3 expressed in HEK293T cells at 10 nM and holding potential at 0 mV and ramp voltage from -100 to 100 mV by whole cell patch clamp method relative to control; format: cell-based; settings: HEK-293T
[3] = target: Small conductance calcium-activated potassium channel protein 2 (Rattus norvegicus) (UniProt P70604); experiment: Inhibition of recombinant rat SK2 expressed in HEK293 cells at 10 nM and holding potential at 0 mV and ramp voltage from -100 to 100 mV by whole cell patch clamp method relative to control; format: cell-based
Chain of Small conductance calcium-activated potassium channel protein 2 (Rattus norvegicus) (P70604 whole entry): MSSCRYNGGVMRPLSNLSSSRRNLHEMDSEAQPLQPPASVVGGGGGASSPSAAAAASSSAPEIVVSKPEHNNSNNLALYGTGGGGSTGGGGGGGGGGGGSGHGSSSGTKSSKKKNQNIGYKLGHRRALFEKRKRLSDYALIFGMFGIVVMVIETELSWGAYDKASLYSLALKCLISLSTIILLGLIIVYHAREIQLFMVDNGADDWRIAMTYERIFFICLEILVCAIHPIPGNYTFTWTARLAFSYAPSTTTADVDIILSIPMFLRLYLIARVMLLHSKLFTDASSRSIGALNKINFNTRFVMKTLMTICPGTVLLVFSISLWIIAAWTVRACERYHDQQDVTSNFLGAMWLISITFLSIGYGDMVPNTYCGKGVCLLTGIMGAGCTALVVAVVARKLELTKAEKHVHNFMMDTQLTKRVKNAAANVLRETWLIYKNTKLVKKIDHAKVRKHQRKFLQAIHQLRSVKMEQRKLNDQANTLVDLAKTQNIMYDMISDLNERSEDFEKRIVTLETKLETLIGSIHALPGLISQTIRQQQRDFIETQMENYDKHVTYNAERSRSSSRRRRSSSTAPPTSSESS

[4] = target: T1, Small conductance calcium-activated potassium channel protein 3; experiment: Inhibition of SK3-dependent cell migration in human MDA-MB-435 cells assessed as ratio of total cells migrating by matrigel invasion method relative to control; format: cell-based; settings: concentration not given here
[5] = target: T1, Small conductance calcium-activated potassium channel protein 3; experiment: Inhibition of recombinant human SK3 expressed in HEK293T cells assessed as ratio of amplitude of outward current blocked in presence and absence of compound at 1 nM and holding potential at 0 mV and ramp voltage from -100 to 100 mV by whole cell patch clamp method relative to control; format: cell-based
Summary of the method: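 Whole-cell patch clamp on HEK293T cells expressing recombinant human SK3, pCa 6. Ramp from −100 to 100 mV over 500 ms, holding at 0 mV; currents analysed at 0 mV. Peptide at 1 nM, then 100 nM apamin to block residual SKCa current. Inhibition = ratio of outward current amplitude blocked at 1 nM to amplitude without compound.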

MDA-MB-435 = experiment: Inhibition of cell migration in human MDA-MB-435 cells expressing SK3 by matrigel invasion method relative to control

CC[C@H](C)[C@@H]1NC(=O)[C@@H]2CSSC[C@H](NC(=O)[C@H](Cc3ccccc3)NC(=O)[C@H](C)N)C(=O)N[C@@H](CC(N)=O)C(=O)N[C@@H](CC(C)C)C(=O)N[C@@H](CCCNC(=N)N)C(=O)N[C@@H](CCCNC(=N)N)C(=O)N[C@H]3CSSC[C@H](NC(=O)[C@H](CCCCN)NC(=O)[C@H](CCC(=O)O)NC(=O)CNC1=O)C(=O)N[C@@H](CCC(=O)O)C(=O)N[C@H](C(=O)N[C@H](C(=O)N1CCC[C@H]1C(=O)N[C@@H](Cc1ccc(O)cc1)C(=O)O)C(C)C)CSSC[C@H](NC(=O)[C@H](CO)NC(=O)[C@H](CC(C)C)NC(=O)[C@H](CCC(=O)O)NC3=O)C(=O)N[C@@H](CCCNC(=N)N)C(=O)N[C@@H](CO)C(=O)N[C@@H](CC(C)C)C(=O)NCC(=O)N[C@@H](CC(C)C)C(=O)N[C@@H](CC(C)C)C(=O)NCC(=O)N[C@@H](CCCCN)C(=O)N2 (H-AFCNLRRCELSCRSLGLLGKCIGEKCECVPY-OH; disulfide 3-21, 8-26, 12-28)
EC50 [1]: 0.38 nM
inhibition [2]: > 85%
inhibition [3]: 40%
inhibition [4]: 76.5%
inhibition [5]: 73%
inhibition (INH) (MDA-MB-435): 45.9%
